Measurements published in ChEMBL document CHEMBL4689842, “EUbOPEN Chemogenomics Library wave 1” (2021).
Values joined by “and” are separate entries in the source; they are usually repeats but may differ in a detail not shown here. Equal values may be shown once.

System: U2OS
Test: Multiplex assay against U2OS
Format: toxicity, cell-based
Conditions: human
Summary of the method: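 Phenotypes for tubulin, mitochondrial mass and membrane permeability are expressed as per cents of healthy-nucleus cells. Cells were stained live at seeding with Hoechst33342, BioTracker Green Microtubule Cytoskeleton Dye, MitoTracker Red and Annexin V Alexa Fluor 680, then imaged after compound addition on a CQ1 microscope at 37°C and 5% CO2. Machine-learning gating in CellPathfinder separated Hoechst high-intensity objects from normal cells, divided normal cells by nuclear state (healthy, pyknosed, fragmented) and divided pyknosed cells into mitotic or apoptotic.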

[1] = 12 h, 1 µM, compound concentration 1 uM, replicate 1
[2] = 12 h, 1 µM, compound concentration 1 uM, replicate 2
[3] = 12 h, 10 µM, compound concentration 10 uM, replicate 1
[4] = 12 h, 10 µM, compound concentration 10 uM, replicate 2
[5] = 24 h, 1 µM, compound concentration 1 uM, replicate 1
[6] = 24 h, 1 µM, compound concentration 1 uM, replicate 2
[7] = 24 h, 10 µM, compound concentration 10 uM, replicate 1
[8] = 24 h, 10 µM, compound concentration 10 uM, replicate 2
[9] = 48 h, 10 µM, compound concentration 10 uM, replicate 1
[10] = 48 h, 10 µM, compound concentration 10 uM, replicate 2
[11] = 48 h, 1 µM, compound concentration 1 uM, replicate 1
[12] = 48 h, 1 µM, compound concentration 1 uM, replicate 2

## C[C@@]1(C(=O)Nc2ccc(F)nc2)CCCN1c1nc(Nc2cc(C3CC3)n[nH]2)c2cccn2n1 [BMS-754807]
[1]
  Population Apoptotic (%): 25%
  Population Fragmented Nuclei (%): 8%
  Population Healthy Nuclei (%): 75%
  Population Hoechst High Intensity Objects (%): 4%
  Population Membrane Permeable-Phenotype (%): 61%
  Population Mitochondria Different-Phenotype (%): 10%
  Population Mitotic Cells (%): 74%
  Population Normal (%): 95%
  Population Pyknosed Nuclei (%): 15%
  Population Tubulin-Different-Phenotype (%): 78%
  Total Cell Count: 181
[2]
  Population Apoptotic (%): 16%
  Population Fragmented Nuclei (%): 36%
  Population Healthy Nuclei (%): 56%
  Population Hoechst High Intensity Objects (%): 27%
  Population Membrane Permeable-Phenotype (%): 45%
  Population Mitochondria Different-Phenotype (%): 25%
  Population Mitotic Cells (%): 83%
  Population Normal (%): 72%
  Population Pyknosed Nuclei (%): 7%
  Population Tubulin-Different-Phenotype (%): 62%
  Total Cell Count: 117
[3]
  Population Apoptotic (%): 41% and 56%
  Population Fragmented Nuclei (%): 10% and 4%
  Population Healthy Nuclei (%): 65% and 86%
  Population Hoechst High Intensity Objects (%): 6% and 2%
  Population Membrane Permeable-Phenotype (%): 6% and 9%
  Population Mitochondria Different-Phenotype (%): 71% and 27%
  Population Mitotic Cells (%): 58% and 43%
  Population Normal (%): 93% and 97%
  Population Pyknosed Nuclei (%): 24% and 8%
  Total Cell Count: 191 and 183
[4]
  Population Apoptotic (%): 33%
  Population Fragmented Nuclei (%): 15% and 11%
  Population Healthy Nuclei (%): 58% and 80%
  Population Hoechst High Intensity Objects (%): 13% and 9%
  Population Membrane Permeable-Phenotype (%): 22% and 16%
  Population Mitochondria Different-Phenotype (%): 70% and 40%
  Population Mitotic Cells (%): 66%
  Population Normal (%): 86% and 90%
  Total Cell Count: 53 and 85
[5]
  Population Apoptotic (%): 38%
  Population Fragmented Nuclei (%): 15%
  Population Healthy Nuclei (%): 60%
  Population Hoechst High Intensity Objects (%): 4%
  Population Membrane Permeable-Phenotype (%): 63%
  Population Mitochondria Different-Phenotype (%): 32%
  Population Mitotic Cells (%): 61%
  Population Normal (%): 95%
  Population Pyknosed Nuclei (%): 24%
  Population Tubulin-Different-Phenotype (%): 78%
  Total Cell Count: 181
[6]
  Population Apoptotic (%): 40%
  Population Fragmented Nuclei (%): 41%
  Population Healthy Nuclei (%): 47%
  Population Hoechst High Intensity Objects (%): 20%
  Population Membrane Permeable-Phenotype (%): 41%
  Population Mitochondria Different-Phenotype (%): 30%
  Population Mitotic Cells (%): 60%
  Population Normal (%): 79%
  Population Pyknosed Nuclei (%): 10%
  Population Tubulin-Different-Phenotype (%): 51%
  Total Cell Count: 114
[7]
  Population Apoptotic (%): 28% and 49%
  Population Fragmented Nuclei (%): 11% and 15%
  Population Healthy Nuclei (%): 76% and 54%
  Population Hoechst High Intensity Objects (%): 5% and 8%
  Population Membrane Permeable-Phenotype (%): 11% and 8%
  Population Mitochondria Different-Phenotype (%): 51% and 74%
  Population Mitotic Cells (%): 71% and 50%
  Population Normal (%): 94% and 91%
  Population Pyknosed Nuclei (%): 11% and 30%
  Total Cell Count: 187 and 184
[8]
  Population Fragmented Nuclei (%): 17% and 12%
  Population Healthy Nuclei (%): 47% and 74%
  Population Hoechst High Intensity Objects (%): 9% and 11%
  Population Membrane Permeable-Phenotype (%): 22%
  Population Mitochondria Different-Phenotype (%): 59% and 45%
  Population Mitotic Cells (%): 62% and 90%
  Population Normal (%): 90% and 88%
  Population Pyknosed Nuclei (%): 34% and 12%
  Population Tubulin-Different-Phenotype (%): 77% and 28%
  Total Cell Count: 51 and 89
[9]
  Population Apoptotic (%): 72%
  Population Fragmented Nuclei (%): 26%
  Population Healthy Nuclei (%): 21%
  Population Hoechst High Intensity Objects (%): 11%
  Population Membrane Permeable-Phenotype (%): 13%
  Population Mitochondria Different-Phenotype (%): 75%
  Population Mitotic Cells (%): 27%
  Population Normal (%): 88%
  Population Pyknosed Nuclei (%): 52%
  Population Tubulin-Different-Phenotype (%): 88%
  Total Cell Count: 193
[10]
  Population Apoptotic (%): 66%
  Population Fragmented Nuclei (%): 25%
  Population Healthy Nuclei (%): 30%
  Population Hoechst High Intensity Objects (%): 20%
  Population Membrane Permeable-Phenotype (%): 91%
  Population Mitochondria Different-Phenotype (%): 83%
  Population Mitotic Cells (%): 33%
  Population Normal (%): 80%
  Population Pyknosed Nuclei (%): 45%
  Population Tubulin-Different-Phenotype (%): 91%
  Total Cell Count: 50

## CN1CCN(CCOc2cc(OC3CCOCC3)c3c(Nc4c(Cl)ccc5c4OCO5)ncnc3c2)CC1 [SARACATINIB]
[1]
  Population Apoptotic (%): 48%
  Population Fragmented Nuclei (%): 15%
  Population Healthy Nuclei (%): 69%
  Population Hoechst High Intensity Objects (%): 5%
  Population Membrane Permeable-Phenotype (%): 5%
  Population Mitochondria Different-Phenotype (%): 20%
  Population Mitotic Cells (%): 51%
  Population Normal (%): 94%
  Population Pyknosed Nuclei (%): 15%
  Population Tubulin-Different-Phenotype (%): 15%
  Total Cell Count: 138
[2]
  Population Apoptotic (%): 70%
  Population Fragmented Nuclei (%): 9%
  Population Healthy Nuclei (%): 72%
  Population Hoechst High Intensity Objects (%): 10%
  Population Membrane Permeable-Phenotype (%): 0%
  Population Mitochondria Different-Phenotype (%): 23%
  Population Mitotic Cells (%): 30%
  Population Normal (%): 90%
  Population Pyknosed Nuclei (%): 18%
  Population Tubulin-Different-Phenotype (%): 10%
[3]
  Population Apoptotic (%): 63%
  Population Fragmented Nuclei (%): 15%
  Population Healthy Nuclei (%): 57%
  Population Hoechst High Intensity Objects (%): 8%
  Population Membrane Permeable-Phenotype (%): 29%
  Population Mitochondria Different-Phenotype (%): 89%
  Population Mitotic Cells (%): 36%
  Population Normal (%): 91%
  Population Pyknosed Nuclei (%): 26%
  Population Tubulin-Different-Phenotype (%): 100%
  Total Cell Count: 184
[4]
  Population Apoptotic (%): 75%
  Population Fragmented Nuclei (%): 9%
  Population Healthy Nuclei (%): 71%
  Population Hoechst High Intensity Objects (%): 7%
  Population Membrane Permeable-Phenotype (%): 21%
  Population Mitochondria Different-Phenotype (%): 100%
  Population Mitotic Cells (%): 25%
  Population Normal (%): 92%
  Population Pyknosed Nuclei (%): 18%
  Total Cell Count: 60
[5]
  Population Apoptotic (%): 44%
  Population Healthy Nuclei (%): 71%
  Population Hoechst High Intensity Objects (%): 4%
  Population Membrane Permeable-Phenotype (%): 4%
  Population Mitochondria Different-Phenotype (%): 17%
  Population Mitotic Cells (%): 55%
  Population Normal (%): 95%
  Population Pyknosed Nuclei (%): 13%
  Population Tubulin-Different-Phenotype (%): 11%
  Total Cell Count: 139
[6]
  Population Apoptotic (%): 50%
  Population Fragmented Nuclei (%): 14%
  Population Healthy Nuclei (%): 67%
  Population Hoechst High Intensity Objects (%): 8%
  Population Membrane Permeable-Phenotype (%): 6%
  Population Mitochondria Different-Phenotype (%): 13%
  Population Mitotic Cells (%): 50%
  Population Normal (%): 91%
  Population Pyknosed Nuclei (%): 18%
  Population Tubulin-Different-Phenotype (%): 4%
[7]
  Population Apoptotic (%): 76%
  Population Fragmented Nuclei (%): 18%
  Population Healthy Nuclei (%): 60%
  Population Hoechst High Intensity Objects (%): 5%
  Population Membrane Permeable-Phenotype (%): 35%
  Population Mitochondria Different-Phenotype (%): 97%
  Population Mitotic Cells (%): 23%
  Population Normal (%): 94%
  Population Pyknosed Nuclei (%): 20%
  Population Tubulin-Different-Phenotype (%): 100%
  Total Cell Count: 224
[8]
  Population Apoptotic (%): 85%
  Population Fragmented Nuclei (%): 11%
  Population Healthy Nuclei (%): 54%
  Population Hoechst High Intensity Objects (%): 8%
  Population Membrane Permeable-Phenotype (%): 21%
  Population Mitochondria Different-Phenotype (%): 96%
  Population Mitotic Cells (%): 14%
  Population Normal (%): 91%
  Population Pyknosed Nuclei (%): 34%
  Population Tubulin-Different-Phenotype (%): 93%
  Total Cell Count: 70
[11]
  Population Apoptotic (%): 56%
  Population Fragmented Nuclei (%): 13%
  Population Healthy Nuclei (%): 67%
  Population Hoechst High Intensity Objects (%): 5%
  Population Membrane Permeable-Phenotype (%): 5%
  Population Mitochondria Different-Phenotype (%): 12%
  Population Mitotic Cells (%): 44%
  Population Normal (%): 94%
  Population Pyknosed Nuclei (%): 18%
  Population Tubulin-Different-Phenotype (%): 7%
[12]
  Population Apoptotic (%): 38%
  Population Fragmented Nuclei (%): 10%
  Population Healthy Nuclei (%): 73%
  Population Hoechst High Intensity Objects (%): 6%
  Population Membrane Permeable-Phenotype (%): 13%
  Population Mitochondria Different-Phenotype (%): 16%
  Population Mitotic Cells (%): 61%
  Population Normal (%): 93%
  Population Pyknosed Nuclei (%): 15%
  Population Tubulin-Different-Phenotype (%): 14%
[9]
  Population Apoptotic (%): 70%
  Population Fragmented Nuclei (%): 24%
  Population Healthy Nuclei (%): 36%
  Population Hoechst High Intensity Objects (%): 7%
  Population Membrane Permeable-Phenotype (%): 36%
  Population Mitochondria Different-Phenotype (%): 88%
  Population Mitotic Cells (%): 29%
  Population Normal (%): 92%
  Population Pyknosed Nuclei (%): 38%
  Population Tubulin-Different-Phenotype (%): 96%
  Total Cell Count: 278
[10]
  Population Apoptotic (%): 73%
  Population Fragmented Nuclei (%): 9%
  Population Healthy Nuclei (%): 53%
  Population Hoechst High Intensity Objects (%): 15%
  Population Membrane Permeable-Phenotype (%): 48%
  Population Mitochondria Different-Phenotype (%): 100%
  Population Mitotic Cells (%): 26%
  Population Normal (%): 84%
  Population Pyknosed Nuclei (%): 37%
  Population Tubulin-Different-Phenotype (%): 90%
  Total Cell Count: 89
